Experiments:
Format in all cases: functional, Mus musculus
[1] = tested on: L1210 (1565); assay: Antitumor activity against L-1210 leukemia cell line in BDF1 mice after injecting 4 mg/kg intraperitoneal dose
Method in brief: (§1)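 Female BDF1 mice, five per dose group, inoculated ip with 10^5 viable L-1210 ascites cells. Dosing started the same day: ip, daily, five times a week for 4 weeks or until death. Vehicle was aqueous solution, or propylene glycol suspension if insoluble. Efficacy is expressed as T/C, the ratio of mean survival time of treated to untreated control mice. Survivors at 4 weeks counted as long-term.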

[2] = tested on: L1210 (1565); assay: Antitumor activity against L-1210 leukemia cell line in BDF1 mice after injecting 2 mg/kg intraperitoneal dose; method in brief: as §1
[3] = tested on: L1210 (1565); assay: Antitumor activity against L-1210 leukemia cell line in BDF1 mice after injecting 1 mg/kg intraperitoneal dose; method in brief: as §1
[4] = tested on: L1210 (1565); assay: Antitumor activity against L-1210 leukemia cell line in BDF1 mice after injecting 16 mg/kg intraperitoneal dose; method in brief: as §1
[5] = tested on: L1210 (1565); assay: Antitumor activity against L-1210 leukemia cell line in BDF1 mice after injecting 0.125 mg/kg intraperitoneal dose; method in brief: as §1
[6] = tested on: L1210 (1565); assay: Antitumor activity against L-1210 leukemia cell line in BDF1 mice after injecting 0.25 mg/kg intraperitoneal dose; method in brief: as §1
[7] = tested on: L1210 (1565); assay: Antitumor activity against L-1210 leukemia cell line in BDF1 mice after injecting 0.5 mg/kg intraperitoneal dose; method in brief: as §1
[8] = tested on: L1210 (1565); assay: Antitumor activity against L-1210 leukemia cell line in BDF1 mice after injecting 0.05 mg/kg intraperitoneal dose; method in brief: as §1

Q: Which T/C [1] does the source give for `CNC(=O)OC[C@]1(O)Cc2c(O)c3c(c(O)c2[C@@H](OC2CC(N)C(O)C(C)O2)C1)C(=O)c1ccccc1C3=O.Cl` (some centres undefined) here?
A: 280%

Q: Which T/C [2] does the source give for `COc1cccc2c1C(=O)c1c(O)c3c(c(O)c1C2=O)C[C@@](O)(C(=O)CO)C[C@@H]3O[C@H]1C[C@H](N)[C@H](O)[C@H](C)O1.Cl` [DOXORUBICIN HYDROCHLORIDE] here?
A: 330%

Q: `CC1OC(O[C@H]2C[C@](O)([C@@H](C)OC(=O)Nc3ccccc3)Cc3c(O)c4c(c(O)c32)C(=O)c2ccccc2C4=O)CC(N)C1O.Cl` (some centres undefined) was tested. Which T/C [3] did it give?
A: 280%

Q: With `COc1ccc(NC(=O)OC[C@]2(O)Cc3c(O)c4c(c(O)c3[C@@H](OC3CC(N)C(O)C(C)O3)C2)C(=O)c2ccccc2C4=O)cc1.Cl` (some centres undefined) as the molecule, how does the T/C [2] read?
A: 230%

Q: Which T/C [4] does the source give for `CC1OC(O[C@H]2C[C@](O)(COC(=O)Nc3ccccc3)Cc3c(O)c4c(c(O)c32)C(=O)c2ccccc2C4=O)CC(N)C1OCc1ccccc1.Cl` (some centres undefined) here?
A: 470%

Q: How did the T/C [5] turn out when `C[C@@H]1OC(O[C@H]2C[C@](O)([C@H](C)OC(=O)Nc3ccccc3)Cc3c(O)c4c(c(O)c32)C(=O)c2ccccc2C4=O)C[C@H](N)[C@H]1O.Cl` (some centres undefined) was run?
A: 400%

Q: How did the T/C [6] turn out when `C[C@@H]1OC(O[C@H]2C[C@](O)([C@@H](C)OC(=O)Nc3ccccc3)Cc3c(O)c4c(c(O)c32)C(=O)c2ccccc2C4=O)C[C@H](N)[C@@H]1O.Cl` (some centres undefined) was run?
A: 420%

Q: Which T/C ([2]; 2 mg/kg) does the source give for `CO[C@H]1[C@H](N)C[C@H](O[C@H]2C[C@](O)(COC(=O)Nc3ccccc3)Cc3c(O)c4c(c(O)c32)C(=O)c2ccccc2C4=O)O[C@H]1C.Cl` (stereo in doubt; 19) here?
A: 230%

Q: With `CC1OC(O[C@H]2C[C@](O)(COC(=O)Nc3ccc([N+](=O)[O-])cc3)Cc3c(O)c4c(c(O)c32)C(=O)c2ccccc2C4=O)CC(N)C1O.Cl` (some centres undefined) as the molecule, how does the T/C [1] read?
A: 210%

Q: `C[C@@H]1O[C@@H](O[C@H]2C[C@](O)(COC(=O)Nc3ccccc3)Cc3c(O)c4c(c(O)c32)C(=O)c2ccccc2C4=O)C[C@@H](N)[C@@H]1O.Cl` (stereo in doubt; 8a) was tested. Which T/C ([2]; 2 mg/kg) did it give?
A: 380%

Q: For `CC1OC(O[C@H]2C[C@](O)(COC(=O)Nc3ccc(Cl)cc3)Cc3c(O)c4c(c(O)c32)C(=O)c2ccccc2C4=O)CC(N)C1O.Cl` (some centres undefined), which T/C [2] is on record?
A: 370%

Q: Which T/C [2] does the source give for `C[C@H]1C[C@H](N)C[C@H](O[C@H]2C[C@](O)(COC(=O)Nc3ccccc3)Cc3c(O)c4c(c(O)c32)C(=O)c2ccccc2C4=O)O1.Cl` here?
A: 500%

Q: Which T/C [7] does the source give for `COc1cccc2c1C(=O)c1c(O)c3c(c(O)c1C2=O)C[C@@](O)(C(C)=O)C[C@@H]3O[C@H]1C[C@H](N)[C@H](O)[C@H](C)O1.Cl` [DAUNORUBICIN HYDROCHLORIDE] here?
A: 290%

Q: For `CC(=O)[C@]1(O)Cc2c(O)c3c(c(O)c2[C@@H](O[C@H]2C[C@@H](N)[C@H](O)[C@H](C)O2)C1)C(=O)c1ccccc1C3=O.Cl`, which T/C [8] is on record?
A: 230%
